Experimental data of several laboratories.
Lines come from different studies, so protocols differ.
Organism: Staphylococcus aureus
Effect on: microbial growth

Structure (SMILES) | technique | strain | time | notes | MIC
Cc1ccc2nc(-c3cccc(O)c3)[nH]c2c1 | broth dilution | ATCC43300 MRSA |  | drug-resistant strain | 64 µg/mL
CC1C(=NOCc2cn(-c3ccccc3)nn2)CC(c2ccccc2)OC1c1ccccc1 (centres unmarked) | broth dilution | MTCC96 | 24 h |  | 25 µg/mL
Oc1ccccc1-c1nc2ccccc2[nH]1 | broth dilution | ATCC43300 MRSA |  | drug-resistant strain | 256 µg/mL
COC(=O)c1cc(-c2ccc(NC(=O)Nc3ccc(Cl)c(Cl)c3)cc2)on1 | broth dilution | ATCC29213 |  |  | > 64 µg/mL
O=C(CCCCc1ccccc1)CP(=O)(O)O |  | ATCC33591 MRSA |  | drug-resistant strain | > 200 µg/mL
O=[N+]([O-])c1ccc(-c2nc3cc(Cl)ccc3[nH]2)o1 | broth dilution | ATCC700699 MRSA |  | drug-resistant strain | 2 µg/mL
CC1(C)S[C@@H]2[C@H](NC(=O)Cc3ccccc3)C(=O)N2[C@H]1C(=O)O |  | USA300 |  |  | 128 µg/mL
C[C@H]1COc2c(N3CCN(C)CC3)c(F)cc3c(=O)c(C(=O)O)cn1c23 | broth dilution | ATCC29213 |  |  | 0.125 µg/mL
Clc1ccc(Cn2c(-c3ccc(Cl)cc3)nc3ccccc32)cc1 | broth dilution | ATCC43300 MRSA |  | drug-resistant strain | 16 µg/mL
c1ccc(CCOC2CCCc3c2[nH]c2ccccc32)cc1 (centres unmarked) | broth dilution | VISA |  |  | > 16 µg/mL
CCCCCCCCCCCCCCCC(=O)C(F)(F)P(=O)(O)O |  | ATCC33591 MRSA |  | drug-resistant strain | 100 µg/mL
Oc1cc(Cl)ccc1Oc1ccc(Cl)cc1Cl |  |  |  |  | 1.8 µg/mL
COC(=O)c1cc(-c2cccc(NC(=O)Nc3ccc(Cl)c(Cl)c3)c2)on1 | broth dilution | ATCC29213 |  |  | > 64 µg/mL
C=CCn1c(-c2ccc(Cl)cc2)nc2ccc(C)cc21 | broth dilution | ATCC43300 MRSA |  | drug-resistant strain | 32 µg/mL
COC[C@H]1OC(=O)c2coc3c2[C@@]1(C)C1=C(C3=O)[C@@H]2CCC(=O)[C@@]2(C)C[C@H]1OC(C)=O |  | NCTC8325 |  |  | > 30 µM
CCC(CC)c1cc(CCN2CCCN(Cc3ccc(C(F)(F)F)cc3)CC2)nc(-c2ccncc2)n1 |  | ATCCBAA41 |  | drug-resistant strain, clinical isolate | 6 µg/mL
C=CCn1c(-c2ccc(OC)c(OC)c2)nc2ccccc21 | broth dilution | ATCC43300 MRSA |  | drug-resistant strain | 128 µg/mL
COC(=O)c1cc(-c2cccc(NC(=O)Nc3ccc(F)cc3)c2)on1 | broth dilution | ATCC29213 |  |  | > 64 µg/mL
Oc1cccc(-c2nc3ccccc3[nH]2)c1 | broth dilution | ATCC43300 MRSA |  | drug-resistant strain | 128 µg/mL
CC[C@H]1OC(=O)[C@H](C)[C@@H](O[C@H]2C[C@@](C)(OC)[C@@H](O)[C@H](C)O2)[C@H](C)[C@@H](O[C@@H]2O[C@H](C)C[C@H](N(C)C)[C@H]2O)[C@](C)(O)C[C@@H](C)C(=O)[C@H](C)[C@@H](O)[C@]1(C)O |  | USA300 |  |  | 32 µg/mL
